Data published in ChEMBL document CHEMBL4138266, “Lysine Analogue of Polymyxin B as a Significant Opportunity for Photodynamic Antimicrobial Chemotherapy” (ACS Med Chem Lett, 2018).
Values after ≈ are worked out from the molar mass of the structure shown. Active and inactive are the calls of the source. The rule behind the calls is not given here.

How the values were obtained:
[1] = tested on: Staphylococcus aureus; test: Photobactericidal activity against Staphylococcus aureus assessed as live bacterial population at 1 uM incubated for 30 mins followed by 1 washing by propidium iodide staining based flow cytometry; format: functional
Summary of the method: (§1)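 Bacteria were incubated with 1 µM conjugate for 30 min at 37 °C, washed with saline, then stained with propidium iodide (0.01 mg/mL) to assess viability. Samples were analysed by flow cytometry. Q1 is the PI-positive (permeable membrane) population; Q2 is double positive for PI and photosensitizer fluorescence.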

[2] = tested on: Pseudomonas aeruginosa; test: Bactericidal activity against Pseudomonas aeruginosa CIP76110 incubated for 30 mins under dark conditions; format: organism-based; conditions: 0.5 h
Summary of the method: (§2)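 Minimal bactericidal concentration (MBC) was determined in tryptic soy medium with log-phase bacteria at 37 °C. Plates were either kept in the dark or given 20 h of white light at 4.83 mW/cm². MBC was taken as the concentration killing 99.99% of bacteria, i.e. a 4-log reduction versus the untreated control.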

[3] = tested on: Escherichia coli; test: Photobactericidal activity against Escherichia coli assessed as dead bacteria with permeable membrane at 1 uM incubated for 30 mins followed by 3 washings by propidium iodide staining based flow cytometry; format: functional; summary of the method: as §1
[4] = tested on: Staphylococcus aureus; test: Photobactericidal activity against Staphylococcus aureus assessed as live bacterial population at 1 uM incubated for 30 mins followed by 3 washings by propidium iodide staining based flow cytometry; format: functional; summary of the method: as §1
[5] = tested on: Staphylococcus aureus; test: Photobactericidal activity against Staphylococcus aureus assessed as PI-positive and PS-positive cell population at 1 uM incubated for 30 mins followed by 3 washings by propidium iodide staining based flow cytometry; format: functional; summary of the method: as §1
[6] = tested on: Escherichia coli; test: Photobactericidal activity against Escherichia coli assessed as PI-positive and PS-positive cell population at 1 uM incubated for 30 mins followed by 1 washing by propidium iodide staining based flow cytometry; format: functional; summary of the method: as §1
[7] = tested on: Escherichia coli; test: Photobactericidal activity against Escherichia coli assessed as live bacterial cells with membrane integrity loss at 1 uM incubated for 30 mins followed by 3 washings by propidium iodide staining based flow cytometry; format: functional; summary of the method: as §1
[8] = tested on: Pseudomonas aeruginosa; test: Photobactericidal activity against Pseudomonas aeruginosa assessed as PI-positive and PS-positive cell population at 1 uM incubated for 30 mins followed by 1 washing by propidium iodide staining based flow cytometry; format: functional; summary of the method: as §1
[9] = tested on: NHDF; test: Cytotoxicity against human NHDF cells assessed as reduction in cell viability at 5 to 5000 nM irradiated with white light at 4.83 mW/cm2 for 2 hrs measured after 24 hrs by MTT assay; format: cell-based; conditions: 5 µM
[10] = tested on: Staphylococcus aureus; test: Photobactericidal activity against Staphylococcus aureus assessed as dead bacteria with permeable membrane at 1 uM incubated for 30 mins followed by 1 washing by propidium iodide staining based flow cytometry; format: functional; summary of the method: as §1
[11] = tested on: Pseudomonas aeruginosa; test: Photobactericidal activity against Pseudomonas aeruginosa assessed as PI-positive and PS-positive cell population at 1 uM incubated for 30 mins followed by 3 washings by propidium iodide staining based flow cytometry; format: functional; summary of the method: as §1
[12] = tested on: Staphylococcus aureus; test: Photobactericidal activity against Staphylococcus aureus assessed as dead bacteria with permeable membrane at 1 uM incubated for 30 mins followed by 3 washings by propidium iodide staining based flow cytometry; format: functional; summary of the method: as §1
[13] = tested on: Escherichia coli; test: Photobactericidal activity against Escherichia coli assessed as live bacterial cells with membrane integrity loss at 1 uM incubated for 30 mins followed by 1 washing by propidium iodide staining based flow cytometry; format: functional; summary of the method: as §1
[14] = tested on: Escherichia coli; test: Photobactericidal activity against Escherichia coli assessed as live bacterial population at 1 uM incubated for 30 mins followed by 1 washing by propidium iodide staining based flow cytometry; format: functional; summary of the method: as §1
[15] = tested on: NHDF; test: Cytotoxicity against human NHDF cells assessed as reduction in cell viability at 5 to 5000 nM incubated under dark conditions for 2 hrs measured after 24 hrs by MTT assay; format: cell-based; conditions: 5 µM
[16] = tested on: Pseudomonas aeruginosa; test: Photobactericidal activity against Pseudomonas aeruginosa assessed as dead bacteria with permeable membrane at 1 uM incubated for 30 mins followed by 1 washing by propidium iodide staining based flow cytometry; format: functional; summary of the method: as §1
[17] = tested on: Pseudomonas aeruginosa; test: Photobactericidal activity against Pseudomonas aeruginosa at 1 uM pretreated for 30 mins followed by compound wash out with subsequent irradiation with white light at 4.83 mW/cm2; format: functional, organism-based
Summary of the method: (§3)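 Bacteria were pre-incubated with conjugate in 1X PBS (P. aeruginosa at 1 µM), then washed three times with PBS. They were irradiated with white LED light (4.83 mW/cm²; 7 J/cm² corresponds to 24 min) at 37 °C. Survival, as % of initial density, was plotted against cumulative light fluence.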

[18] = tested on: Staphylococcus aureus; test: Photobactericidal activity against Staphylococcus aureus assessed as live bacterial cells with membrane integrity loss at 1 uM incubated for 30 mins followed by 3 washings by propidium iodide staining based flow cytometry; format: functional; summary of the method: as §1
[19] = tested on: Pseudomonas aeruginosa; test: Photobactericidal activity against Pseudomonas aeruginosa assessed as live bacterial cells with membrane integrity loss at 1 uM incubated for 30 mins followed by 3 washings by propidium iodide staining based flow cytometry; format: functional; summary of the method: as §1
[20] = tested on: Escherichia coli; test: Photobactericidal activity against Escherichia coli assessed as PI-positive and PS-positive cell population at 1 uM incubated for 30 mins followed by 3 washings by propidium iodide staining based flow cytometry; format: functional; summary of the method: as §1
[21] = tested on: Escherichia coli; test: Photobactericidal activity against Escherichia coli at 10 uM pretreated for 30 mins followed by compound wash out with subsequent irradiation with white light at 4.83 mW/cm2; format: functional, organism-based; summary of the method: as §3
[22] = tested on: Escherichia coli; test: Photobactericidal activity against Escherichia coli assessed as dead bacteria with permeable membrane at 1 uM incubated for 30 mins followed by 1 washing by propidium iodide staining based flow cytometry; format: functional; summary of the method: as §1
[23] = tested on: Staphylococcus aureus; test: Photobactericidal activity against Staphylococcus aureus assessed as live bacterial cells with membrane integrity loss at 1 uM incubated for 30 mins followed by 1 washing by propidium iodide staining based flow cytometry; format: functional; summary of the method: as §1
[24] = tested on: Escherichia coli; test: Photobactericidal activity against Escherichia coli CIP54.8T irradiated with white light at 4.83 mW/cm2 for 20 hrs; format: functional; conditions: light or radiation study; summary of the method: as §2
[25] = tested on: Pseudomonas aeruginosa; test: Photobactericidal activity against Pseudomonas aeruginosa assessed as live bacterial population at 1 uM incubated for 30 mins followed by 1 washing by propidium iodide staining based flow cytometry; format: functional; summary of the method: as §1
[26] = tested on: Staphylococcus aureus; test: Photobactericidal activity against Staphylococcus aureus CIP76.25 irradiated with white light at 4.83 mW/cm2 for 20 hrs; format: functional; conditions: CIP76.25, light or radiation study; summary of the method: as §2
[27] = tested on: Staphylococcus aureus; test: Photobactericidal activity against Staphylococcus aureus at 1 uM after 30 mins by confocal laser scanning microscopy; format: functional, organism-based
Summary of the method: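 S. aureus inoculum was suspended in 1 µM conjugate for 30 min at 37 °C, washed three times with PBS, and imaged by confocal laser scanning microscopy at 100X to visualise bacteria-associated fluorescence.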

[28] = tested on: Escherichia coli; test: Photobactericidal activity against Escherichia coli assessed as live bacterial population at 1 uM incubated for 30 mins followed by 3 washings by propidium iodide staining based flow cytometry; format: functional; summary of the method: as §1
[29] = tested on: Pseudomonas aeruginosa; test: Photobactericidal activity against Pseudomonas aeruginosa CIP76110 irradiated with white light at 4.83 mW/cm2 for 20 hrs; format: functional; conditions: CIP76110, light or radiation study; summary of the method: as §2
[30] = tested on: Staphylococcus aureus; test: Photobactericidal activity against Staphylococcus aureus assessed as PI-positive and PS-positive cell population at 1 uM incubated for 30 mins followed by 1 washing by propidium iodide staining based flow cytometry; format: functional; summary of the method: as §1
[31] = tested on: Escherichia coli; test: Bactericidal activity against Escherichia coli CIP54.8T incubated for 30 mins under dark conditions; format: organism-based; conditions: 0.5 h; summary of the method: as §2
[32] = tested on: Pseudomonas aeruginosa; test: Photobactericidal activity against Pseudomonas aeruginosa assessed as dead bacteria with permeable membrane at 1 uM incubated for 30 mins followed by 3 washings by propidium iodide staining based flow cytometry; format: functional; summary of the method: as §1
[33] = tested on: Pseudomonas aeruginosa; test: Photobactericidal activity against Pseudomonas aeruginosa assessed as live bacterial cells with membrane integrity loss at 1 uM incubated for 30 mins followed by 1 washing by propidium iodide staining based flow cytometry; format: functional; summary of the method: as §1
[34] = tested on: Pseudomonas aeruginosa; test: Photobactericidal activity against Pseudomonas aeruginosa assessed as live bacterial population at 1 uM incubated for 30 mins followed by 3 washings by propidium iodide staining based flow cytometry; format: functional; summary of the method: as §1
[35] = tested on: Staphylococcus aureus; test: Photobactericidal activity against Staphylococcus aureus at 10 uM pretreated for 30 mins followed by compound wash out with subsequent irradiation with white light at 4.83 mW/cm2; format: functional, organism-based; summary of the method: as §3
[36] = tested on: Staphylococcus aureus; test: Bactericidal activity against Staphylococcus aureus CIP76.25 incubated for 30 mins under dark conditions; format: ADME, organism-based; conditions: 0.5 h
Summary of the method: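 S. aureus exposed to compound in PBS 1X for 30 min at 37 °C, then washed three times with PBS. The light arm was white LED irradiation at 4.83 mW/cm² (7 J/cm² = 24 min) at 37 °C. Survival was expressed as % of initial bacterial density.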

CCCCCCCC(=O)N[C@@H](CSC1CC(=O)N(CCCCCC(=O)Nc2ccc(-c3c4nc(c(-c5cc[n+](C)cc5)c5ccc([nH]5)c(-c5cc[n+](C)cc5)c5nc(c(-c6cc[n+](C)cc6)c6ccc3[nH]6)C=C5)C=C4)cc2)C1=O)C(=O)N[C@H](C(=O)N[C@@H](CCCCN)C(=O)N[C@H]1CCNC(=O)[C@H]([C@@H](C)O)NC(=O)[C@H](CCCCN)NC(=O)[C@H](CCCCN)NC(=O)[C@H](CC(C)C)NC(=O)[C@@H](Cc2ccccc2)NC(=O)[C@H](CCCCN)NC1=O)[C@@H](C)O.[I-].[I-].[I-] (some centres undefined)
Activity [1]: 75.6% | MBC [2]: > 100 µM | Activity [3]: 5.2% | Activity [4]: 70.8% | Activity [5]: 5.8% | Activity [6]: 14% | Activity [7]: 9.6% | Activity [8]: 43.1% | Activity [9]: Non-Toxic | Activity [10]: 1.6% | Activity [11]: 28.9% | Activity [12]: 4.4% | Activity [13]: 14.6% | Activity [14]: 69.7% | Activity [15]: Non-Toxic | Activity [16]: 19.3% | Activity [17]: Active | Activity [18]: 19% | Activity [19]: 1.9% | Activity [20]: 22.8% | Activity [21]: Active | Activity [22]: 1.8% | Activity [23]: 19.7% | MBC [24]: 0.8 µM | Activity [25]: 34.6% | MBC [26]: 1.2 µM | Activity [27]: Active | Activity [28]: 62.5% | MBC [29]: 8 µM | Activity [30]: 3.2% | MBC [31]: 25 µM | Activity [32]: 37.7% | Activity [33]: 3% | Activity [34]: 31.6% | Activity [35]: Active

C[n+]1ccc(-c2c3nc(c(-c4cc[n+](C)cc4)c4ccc([nH]4)c(-c4cc[n+](C)cc4)c4nc(c(-c5cc[n+](C)cc5)c5ccc2[nH]5)C=C4)C=C3)cc1
MBC [24]: 18 µM | MBC [26]: 5 µM | MBC [29]: 20 µM

CCCCCCCC(=O)N[C@@H](CS)C(=O)N[C@H](C(=O)N[C@@H](CCN)C(=O)N[C@H]1CCNC(=O)[C@H]([C@@H](C)O)NC(=O)[C@H](CCN)NC(=O)[C@H](CCN)NC(=O)[C@H](CC(C)C)NC(=O)[C@@H](Cc2ccccc2)NC(=O)[C@H](CCN)NC1=O)[C@@H](C)O
MBC [2]: 10 µM (≈ 11.9 µg/mL) | MBC [36]: > 50 µM | MBC [24]: 5 µM (≈ 5.96 µg/mL) | MBC [26]: > 50 µM | MBC [29]: 10 µM (≈ 11.9 µg/mL) | MBC [31]: 5 µM (≈ 5.96 µg/mL)
